This is a sample that favours compounds with a hit; in the whole collection about 2% have one here.
CHRM1 antagonist = antagonists of human M1 muscarinic receptor | P11229 | CHO-K1 hM1, Fluo-8 calcium fluorescence, ACh EC80 antagonist | inhibition, % at 3 µM | 360,000 compounds, 1.3% hits | AID 588852;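 active means percent inhibition above its own plate's cutoff, namely the mean of that plate's compound wells plus 3 SD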;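 further: peak over basal fluorescence ratio during 140 s after agonist addition; 0% = ACh EC80 plus DMSO and 100% = DMSO alone without agonist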
Target sequence (P11229 whole entry, looked up): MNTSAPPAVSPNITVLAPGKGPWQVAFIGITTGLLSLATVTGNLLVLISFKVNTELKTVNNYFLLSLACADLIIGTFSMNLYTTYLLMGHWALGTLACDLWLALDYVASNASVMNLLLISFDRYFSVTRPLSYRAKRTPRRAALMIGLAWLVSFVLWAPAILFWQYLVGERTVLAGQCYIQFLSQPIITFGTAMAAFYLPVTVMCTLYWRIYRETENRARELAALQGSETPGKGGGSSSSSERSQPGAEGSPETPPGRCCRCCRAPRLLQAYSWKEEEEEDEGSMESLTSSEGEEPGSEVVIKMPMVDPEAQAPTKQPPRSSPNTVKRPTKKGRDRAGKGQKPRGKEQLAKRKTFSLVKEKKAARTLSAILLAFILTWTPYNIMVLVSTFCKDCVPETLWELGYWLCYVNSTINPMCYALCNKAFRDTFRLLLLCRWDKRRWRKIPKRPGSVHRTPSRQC
CHRM5 agonist = CHRM5 agonism in calcium assay; P08912; CHO-K1 hM5 cells, Fluo-8 calcium fluorescence; 0% DMSO wells, 100% maximal acetylcholine response; activation, % at 3 µM; 360,000 compounds, 0.19% hits; AID 624037;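 active means activation above the run's mean over test compounds plus 3 SD, cut at about 23% in these data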;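 further: signal is peak over basal fluorescence ratio across the kinetic read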
M1 PAM = positive allosteric modulators of human M1 muscarinic receptor; AID 588819; 360,000 compounds, 0.088% hits; P11229; CHO-K1 hM1, Fluo-8 calcium fluorescence, ACh EC20; 0% = ACh EC20, 100% = maximal ACh; activation, % at 3 µM; in the data active means activation above about 19%, passing the limit was not always enough
CHRM5 PAM = CHRM5 positive allosteric modulation; P08912; CHO-K1 hM5, Fluo-8 calcium, ACh EC20 PAM; 0% = ACh EC20, 100% = ACh EC100; activation, % at 3 µM; 360,000 compounds, 0.3% hits; AID 624038;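 active means activation above the run cutoff, the mean activation of all test compounds plus 3 SD, cut at about 18% in these data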
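Test system: CHO-K1 hM5 cells / Doses: single-point, 3 µM nominal / Times: Post-acetylcholine fluorescence recording 140 s / Technique: Fluo-8 calcium fluorescence / Measure: Max/basal fluorescence ratio as % of EC20–EC100 ACh window / Benchmarks: low control EC20 acetylcholine (0%), high control EC100 acetylcholine (100%) / Replicates: one well per compound, no replicates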
CHRM5 antagonist = CHRM5 antagonism in calcium assay; 360,000 compounds, 0.59% hits; inhibition, % at 3 µM; CHO-hM5 cells, Fluo-8 calcium fluorescence, ACh EC80;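 active means inhibition above a per-plate cutoff, the mean of that plate's test compounds plus 3 SD, cut at about 27% in these data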;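 further: 0% = acetylcholine EC80 with DMSO and 100% = DMSO without agonist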
CHRM1 agonist = human M1 muscarinic receptor agonism; CHO-K1 hM1, Fluo-8 calcium fluorescence, agonist mode; 0% DMSO, 100% acetylcholine EC100; activation, % at 3 µM; 360,000 compounds, 0.33% hits; AID 588814;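 active means activation above the run's mean compound activation plus 3 SD, cut at about 16% in these data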;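 further: peak over basal fluorescence ratio within a 140 s kinetic read after compound addition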
Starred values were filed as active, the others as inactive; . = no result given.

SMILES	CHRM1 antagonist	CHRM5 agonist	M1 PAM	CHRM5 PAM	CHRM5 antagonist	CHRM1 agonist
COc1ccc(NC(=S)NNc2ccc([N+](=O)[O-])cc2S(=O)(=O)Nc2ccc(C)cc2C)cc1	11	0	-8	-22	34*	-5
Cc1cc(NC(=O)c2cnn3c(C(F)(F)F)cc(-c4ccccc4)nc23)no1	33*	3	-17	-6	11	-10
Nc1c(C(=O)C2CC2)sc2nc(-c3ccccc3)cc(C(F)(F)F)c12	-8	2	11	20*	1	3
COC(=O)C1=CN(C2CC2)C=C(C(=O)OC)C1c1ccc(C(=O)OC)cc1	34*	-6	-25	1	5	-7
Fc1ccccc1CN1CCCN(C(=S)Nc2cccc(Cl)c2)C1	29*	3	-13	-27	29*	10
O=C(CN1CCN(c2ccccn2)CC1)Nc1ccccc1C(=O)Nc1ccccc1	17	4	-1	-15	7	2
Brc1cccc(OCCN2CCCCC2)c1	2	-9	-5	-5	11	-10
Nc1cnccc1C(=O)O	-8	24*	0	-15	3	6
COc1ccc(CC(=O)Nc2cccc(-c3nnc(-c4cccc(C)c4)o3)c2)cc1OC	38*	7	-15	-25	36*	5
CNC(=O)C1CCN(S(=O)(=O)c2c(C)noc2/C=C/c2ccc(OC)cc2)CC1	-15	-5	7	-22	80*	-2
COC(=O)C(CC(=O)c1ccc(Cl)cc1)c1ccc(C)cc1 (stereo not given)	5	-8	33*	-3	7	-5
Cc1ccsc1C(=O)OCC(=O)NC1CCCCC1	-9	-1	0	2	-2	-5
COC(=O)[C@]12CCCCC=C1N(Cc1ccco1)C(=O)[C@H](CC(=O)N1CCN(C(=O)C3CC3)CC1)C2	.	3	.	-13	1	.
CCc1nc2ccc(C(=O)Nc3cccc(OCC(=O)N(C)C)c3)cn2c1N(C)Cc1ccc(OC)cc1	15	1	-19	-9	15	-2
Cc1[nH]n(-c2ccccc2)c(=O)c1C(=O)c1ccccc1	-20	5	20	21*	-17	-3
NC(=Nc1nc(-c2ccccn2)cc2ccccc12)c1ccccn1	33*	0	-14	-13	5	-1
CC1(C(=O)NS(=O)(=O)C2CC2)CCCN(C(=O)c2ccc(F)c(Cl)c2)C1 (stereo not given)	-18	1	15	-1	2	-1
CCOC(=O)C1(C)CCCN(C(=O)c2ccc(F)cc2Cl)C1 (stereo not given)	-20	-1	8	2	-6	-4
CCCCNC(=O)c1ccc(Cc2cn(C)c3ccccc23)nc1	-3	0	3	1	-8	0
Nc1cc(=O)[nH]c(SCc2ccc(Cl)cc2Cl)n1	13	11	-5	-14	30*	7
Cc1cccc(C)c1NC(=O)COC(=O)c1c2c(nc3ccccc13)/C(=C\c1ccc3c(c1)OCO3)CCC2	32	49*	-16	-21	23	42*
CCN(CC)CCSc1nnc(Nc2ccccc2)n1-c1ccccc1	96*	-11	-36	-3	3	-14
CC1CCN(CCCCOc2ccc(Br)cc2)CC1	31*	-8	-24	-4	5	-10
O=C(Nc1nc2ccccc2s1)C1CCN(S(=O)(=O)c2cc([N+](=O)[O-])ccc2Cl)CC1	53*	-4	-17	-30	39*	-1
Fc1ccc(Nc2cncc(-c3ccsc3)c2)cc1Cl	-4	3	5	-6	13	2
SMILES	CHRM1 antagonist	CHRM5 agonist	M1 PAM	CHRM5 PAM	CHRM5 antagonist	CHRM1 agonist
COCCNC(=O)C1(C)CCCN(Cc2c(C)nn(-c3ccccc3)c2C)C1 (stereo not given)	-10	1	3	-4	1	-7
C[C@@]12C(=O)Nc3cc(Cl)ccc3C(=O)N1[C@H]1c3ccccc3OC[C@@H]1[C@@H]2c1ccccc1	33*	-2	-24	-15	9	-4
O=C(c1cccc(Br)c1)N1CCN(c2ccccn2)CC1	-4	3	3	-7	7	-7
CSc1ccc(CNc2ncc(-c3cccc([N+](=O)[O-])c3)n2C)cc1	65*	-20	-30	-25	2	-9
OC[C@@H]1CN(Cc2ccc(-c3ccccc3)cc2)C[C@H](n2cnc3c(NC4CCC4)ncnc32)O1	34*	5	-16	-14	29*	1
CC(C)CNC(=O)C1C(=O)Nc2ccccc2C(=O)N1C1CCCCC1 (stereo not given)	.	1	.	-2	9	.
COc1ccc(Nc2ncc(C(=O)N3CCN(Cc4ccccc4)CC3)c3ccccc23)cc1	32*	4	-11	-19	20	1
CC(C)Cn1c(-c2csc3c2CCCC3)n[nH]c1=S	44*	-8	-34	-23	15	-15
CC(C)(O)C#Cc1ccc(C(=O)N2CCCC2C(=O)O)s1 (stereo not given)	-25	-1	-2	-2	-12	-2
COc1ccc(S(=O)(=O)N2CCc3ccccc32)cc1C(=O)NCC(c1ccco1)N1CCCC1 (stereo not given)	-6	0	8	3	7	-7
CCCN(CCC)S(=O)(=O)c1ccc(C(=O)Nc2c(C)n(C)n(-c3ccccc3)c2=O)cc1	39*	2	0	-1	6	-6
Cc1ccc(S(=O)(=O)C[C@@H]2OC3CCCCC3N2S(=O)(=O)c2ccc(C)cc2)cc1 (stereo not given in full)	.	-2	.	5	2	.
CCn1c2ccc(CC(=O)O)cc2c2cc(CC(=O)O)ccc21	-8	-1	4	-7	-7	-4
CN(C)CC(=O)N1c2ccccc2CCc2ccc(NC(=O)c3ccc(N)cc3)cc21	-12	-13	-1	4	-4	-6
N#Cc1ccccc1Sc1ccccc1C(=O)NCC(c1ccco1)N1CCCC1 (stereo not given)	37*	-7	-23	-26	4	-7
COCCNC(=O)c1ccc(N2CC3CC(C2)c2cccc(=O)n2C3)c(NC(=O)c2ccccc2Br)c1 (stereo not given)	-8	-3	3	-2	0	22*
Cc1cc(Cl)c(S(=O)(=O)N2CCCCCC2)cc1OCC(=O)NC1CCCCC1	6	4	0	-3	-1	-2
COC(=O)C1(CCSC)NC(c2ccc(O)c(OC)c2)C2C(=O)N(c3ccc(C)cc3)C(=O)C21 (stereo not given)	-5	6	4	-4	-13	25*
